Test results from ChEMBL document CHEMBL1148918, “New pseudopterosin and seco-pseudopterosin diterpene glycosides from two Colombian isolates of Pseudopterogorgia elisabethae and their diverse biological activities” (J Nat Prod, 2004).
Converted amounts (≈) assume the structure as drawn.

Columns and labels:
[1] = (§1) Antiinflammatory activity in LPS-stimulated rat neonatal microglia assessed as drug level causing 50% PMA-induced LDH release preincubated 15 mins prior to PMA challenge by spectrophotometry; type: functional
How it was run: (§2)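 Neonatal rat microglia, 2 × 10^5 cells/well, primed 17 h with LPS (0.3 ng/mL) in DMEM + 10% FBS + penicillin/streptomycin at 35.9 °C, 5% CO2. Cells washed with warm HBSS, given compound (0.01-10 µM) or DMSO vehicle for 15 min, then PMA (1 µM). Triplicate wells, two independent experiments.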

Microglia [2] = experiment: as §1; type: functional; how it was run: as §2
[3] = (§3) Antiinflammatory activity in LPS-stimulated rat neonatal microglia assessed as inhibition of PMA-induced superoxide anion production preincubated 15 mins prior to PMA challenge; type: functional, cell-based; how it was run: as §2
Microglia [4] = experiment: as §3; type: functional, cell-based; how it was run: as §2
[5] = test system: Mycobacterium tuberculosis; experiment: Antimycobacterial activity against Mycobacterium tuberculosis H37Rv at 6.25 ug/mL; type: functional
[6] = (§4) Antiinflammatory activity in LPS-stimulated rat neonatal microglia assessed as inhibition of PMA-induced TXB2 production preincubated 15 mins prior to PMA challenge; type: functional, cell-based; how it was run: as §2
Microglia [7] = experiment: as §4; type: functional, cell-based; how it was run: as §2
Human betaherpesvirus 5 = experiment: Antiviral activity against HCMV; type: functional, organism-based
SF-268 = experiment: Cytotoxicity against human SF268 cells relative to control; type: functional; set-up: concentration or dose not given beside the values
How it was run: (§5)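 One-dose primary screen on a three-line panel (MCF-7, NCI-H460, SF268). Growth of treated cells given as percent of untreated controls.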

MCF7 = experiment: Cytotoxicity against human MCF7 cells relative to control; type: functional; set-up: concentration or dose not given beside the values; how it was run: as §5
NCI-H460 = experiment: Cytotoxicity against human NCI-H460 cells relative to control; type: functional; set-up: concentration or dose not given beside the values; how it was run: as §5
[8] = Cytotoxicity against human NCI60 cells; type: functional
Human alphaherpesvirus 1 = experiment: Antiviral activity against HSV1; type: functional, organism-based
Human alphaherpesvirus 2 = experiment: Antiviral activity against HSV2; type: functional, organism-based
Plasmodium falciparum = experiment: Antimalarial activity against chloroquine-resistant Plasmodium falciparum W2 after 48 hrs by fluorimetry; type: functional, organism-based; settings: W2, 48 h
Human alphaherpesvirus 3 = experiment: Antiviral activity against VZV; type: functional, organism-based

Compound | Activity [1] [µM] | Activity (Microglia [2]) | IC50 [3] [µM] | Activity (Microglia [4]) | inhibition at 6.25 µg/mL [5] [%] | IC50 [6] [µM] | Activity (Microglia [7]) | EC50 (Human betaherpesvirus 5) [µM] | Activity (SF-268) [%] | Activity (MCF7) [%] | Activity (NCI-H460) [%] | GI50 [8] [µM] | EC50 (Human alphaherpesvirus 1) [µM] | EC50 (Human alphaherpesvirus 2) [µM] | IC50 (Plasmodium falciparum) [µg/mL] | EC50 (Human alphaherpesvirus 3) [µM]
CC(=O)O[C@@H]1[C@@H](Oc2c(C)cc3c(c2O)[C@@H](C)CC[C@@H]3[C@@H](C)CCC=C(C)C)OC[C@@H](O)[C@H]1O | 10 | Dose-dependent effect | > 10 | Dose-dependent effect | 37 | > 10 | Dose-dependent effect |  |  |  |  |  |  |  |  | 
CC(=O)O[C@H]1[C@@H](O)[C@H](O)[C@H](Oc2c(C)c3c4c(c2O)[C@@H](C)CC[C@@H]4[C@@H](C)C[C@H]3C=C(C)C)O[C@H]1C [PSEUDOPTEROSIN P] | 0.6 | Dose-dependent effect | > 10 | Dose-dependent effect | 76 | > 10 | Dose-dependent effect | 2.9 | 0 | 0 | 0 | 1.7 | 2.9 | 2.9 | 12 (≈ 24.6 µM) | 2.6
Nc1nc2c(ncn2COCCO)c(=O)[nH]1 [ACYCLOVIR] |  |  |  |  |  |  |  |  |  |  |  |  | 0.95 | 0.95 |  | 
CC(=O)O[C@H]1[C@H](O)[C@@H](Oc2c(C)c3c4c(c2O)[C@@H](C)CC[C@@H]4[C@@H](C)C[C@H]3C=C(C)C)OC[C@H]1O [PSEUDOPTEROSIN V] | 2.2 | Dose-dependent effect | > 10 | Dose-dependent effect | 25 | > 10 | Dose-dependent effect |  | 0 | 0 | 0 | 20 |  |  | 1 (≈ 2.11 µM) | 
CC(=O)O[C@@H]1CO[C@H](Oc2c(C)cc3c(c2O)[C@@H](C)CC[C@@H]3[C@@H](C)CCC=C(C)C)[C@@H](O)[C@@H]1O | 3.6 | Dose-dependent effect | > 10 | Dose-dependent effect | 25 | > 10 | Dose-dependent effect |  |  |  |  |  |  |  |  | 
CC(=O)O[C@@H]1CO[C@H](Oc2c(C)c3c4c(c2O)[C@@H](C)CC[C@@H]4[C@@H](C)C[C@H]3C=C(C)C)[C@@H](O)[C@@H]1O [PSEUDOPTEROSIN U] | 0.7 | Dose-dependent effect | 14.7 | Dose-dependent effect | 43 | > 10 | Dose-dependent effect |  | 0 | 0 | 0 | 20 |  |  | 19 (≈ 40 µM) | 
CC(=O)O[C@H]1[C@H](O)[C@H](Oc2c(C)c3c4c(c2O)[C@@H](C)CC[C@@H]4[C@@H](C)C[C@H]3C=C(C)C)O[C@@H](C)[C@H]1O [PSEUDOPTEROSIN Q] | 3.4 | Dose-dependent effect | 11.2 | Dose-dependent effect | 37 | 4.7 | Dose-dependent effect |  | 107 | 103 | 101 |  |  |  | 15 (≈ 30.7 µM) | 
CC(=O)O[C@H]1[C@H](O)[C@@H](Oc2c(C)c3c4c(c2O)[C@@H](C)CC[C@@H]4[C@@H](C)C[C@H]3C=C(C)C)OC[C@H]1OC(C)=O [PSEUDOPTEROSIN W] | 10 | Dose-dependent effect | > 10 | Dose-dependent effect |  | > 10 | Dose-dependent effect |  | 0 | 0 | 0 |  |  |  |  | 
CC(=O)O[C@@H]1[C@@H](Oc2c(C)c3c4c(c2O)[C@@H](C)CC[C@@H]4[C@@H](C)C[C@H]3C=C(C)C)OC[C@@H](OC(C)=O)[C@H]1O [PSEUDOPTEROSIN X] | 2.35 | Dose-dependent effect | 10 | Dose-dependent effect |  | > 10 | Dose-dependent effect |  |  |  |  |  |  |  |  | 
